Assay results from different studies.
Each line is one published result; the experiments were not run side by side.
SIRT1: NAD-dependent protein deacetylase sirtuin-1 (SIRT1, Homo sapiens, UniProt Q96EB6)
XDH: Xanthine dehydrogenase/oxidase (XDH, Bos taurus, UniProt P80457)
SPHK2: Sphingosine kinase 2 (SPHK2, Homo sapiens, UniProt Q9NRA0)

The inhibition of `CC(=S)NCCCC[C@H](NC(=O)OCc1ccccc1)C(=O)N[C@@H](Cc1c[nH]c2ccccc12)C(=O)N[C@@H](CCCNC(=N)N)C(N)=O` is reported as 64% (SIRT1; enzyme activity, inhibitor; 1 µM).
`FC(F)(F)Oc1cccc(-c2cnc3ccc(-c4ccncc4)nn23)c1` has an activity vs control of 105% (Tau-tubulin kinase 2 (TTBK2, Homo sapiens, UniProt Q6IQ55); enzyme activity, inhibitor, radiometric; 5 µM).
`O=C1CC(CCc2c[nH]c3ccccc23)Oc2c(Br)cc(Cl)cc21` (centres unmarked) gave an inhibition of 19% (SIRT1; enzyme activity, inhibitor, fluorescence; 200 µM).
`O=C(Nc1ccc(CN2CCOCC2)c(C(F)(F)F)c1)c1ccc(C#Cc2cccc3cnccc23)cn1` has an activity vs control of 140% (Oxidized purine nucleoside triphosphate hydrolase (NUDT1, Homo sapiens, UniProt P36639); enzyme activity, activator; 3 µM).
`O=Cc1ccc(O)cc1` has an inhibition of 3.2% (XDH; enzyme activity, inhibitor, absorbance; 100 µg/mL).
With `N[C@@H]1CON=C1O` the kinact/KI was 8.6 M⁻¹ s⁻¹ (Alanine racemase, biosynthetic (alr, Escherichia coli K-12, UniProt P0A6B4); enzyme activity, inhibitor).
With `[H]/N=C(\N)N1CCC[C@H]1c1nc(-c2ccc(OCC=Cc3cccc(C(F)(F)F)c3)c(C(F)(F)F)c2)no1` the inhibition was 56% (SPHK2; enzyme activity, inhibitor, radiometric; 0.3 µM).
For `CC(C)(O)[C@H]1CC[C@H](Nc2ccc3ncc(-c4cccc(C(F)(F)F)c4)n3n2)CC1`, the remaining activity was 97.7% (Testis-specific serine/threonine-protein kinase 6 (TSSK6, Homo sapiens, UniProt Q9BXA6); enzyme activity, inhibitor; 1 µM).
For `CCCCc1ccc(CCc2ccc(-c3noc([C@@H]4CCCN4C(=N)N)n3)cc2C(F)(F)F)cc1`, the inhibition was 59% (SPHK2; enzyme activity, inhibitor, radiometric; 0.3 µM).
The Emax of `CCOC(=O)[C@](CC)(CCCS(=O)(=O)CCOCCOCCNC(=O)OC(C)(C)C)NC(=O)c1ccc(C2CC2)c(Cc2ccc(F)cc2)n1` is reported as 80% (Cannabinoid receptor 2 (Cnr2, Mus musculus, UniProt P47936); cAMP, agonist).
The ΔTm of `C[C@]12CC[C@@H]3c4ccc(O)cc4CC[C@H]3[C@@H]1CC[C@@H]2O` is reported as 1.38 °C (Protein disulfide-isomerase (P4HB, Homo sapiens, UniProt P07237); thermal stability, DSF; 100 µM).
`Cn1c(=O)[nH]c(=O)c2c1nc(S)n2CC(O)COc1ccc(Cl)cc1` (centres unmarked) gave a kinact/KI of 14800 M⁻¹ s⁻¹ (Legumain (Homo sapiens, UniProt Q99538); enzyme activity, inhibitor, fluorescence).
The inhibition of `CCCCCc1cc(=O)c2cc(Cl)cc(Br)c2o1` is reported as 9.8% (SIRT1; enzyme activity, inhibitor, fluorescence; 200 µM).
`Oc1ncnc2[nH]ncc12` has an inhibition of 98.7% (XDH; enzyme activity, inhibitor, absorbance; 50 µg/mL).
